Sampled rows, rich in hits. Any-hit rate of the full collection: about 3.5%.
RGS4 act – potentiators or activators of RGS4; B-score at 10 µM; HEK293 M3R/inducible RGS4, carbachol calcium flux Fluo4; hits give low values; actives 0.92% (n = 310,000);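 active = B-score of the integrated calcium signal more than 4 SD below the library mean, with starting fluorescence not abnormally high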;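 also: negative B-score means reduced calcium response which marks RGS4 activation or potentiation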
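test system = M3R-expressing HEK293 line, RGS4 induced by doxycycline | probe or stimulus = carbachol at ECmax as muscarinic agonist stimulus | timing = dye loading 30 min 37 °C, buffer rest 30 min RT | signal = calcium dye Fluo4 fluorescence | evaluation = B score from integrated fluorescence ratio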
MrgX1 antag – blocks BAM8-22 activation of human MrgX1 receptor; B-score at 10 µM; AID 588676; MRGX1-HEK293 calcium flux, Fluo-4, BAM8-22 antagonism; hits give low values; actives 1.3% (n = 310,000); Q96LB2;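 active = calcium-response B-score plate-corrected more than 3 library SD below zero, starting fluorescence within 5 deviations, no agonist response on first addition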;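 also: peak minus trough fluorescence over baseline after final BAM8-22 challenge near maximal dose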
Target sequence (Q96LB2 whole entry, looked up): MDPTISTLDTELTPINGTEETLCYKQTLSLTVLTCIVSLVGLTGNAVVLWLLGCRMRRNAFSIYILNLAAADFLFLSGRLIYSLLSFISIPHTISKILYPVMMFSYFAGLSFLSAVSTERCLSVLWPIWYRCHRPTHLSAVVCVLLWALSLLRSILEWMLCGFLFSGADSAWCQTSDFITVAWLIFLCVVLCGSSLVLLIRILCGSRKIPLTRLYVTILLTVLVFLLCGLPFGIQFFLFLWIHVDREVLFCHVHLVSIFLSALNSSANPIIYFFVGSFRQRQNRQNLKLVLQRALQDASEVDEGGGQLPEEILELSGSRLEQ
MrgX1 PAM – allosterically activates human MrgX1 receptor signaling. Q96LB2. MrgX1-HEK293, Fluo-4 calcium flux, FDSS; hits give high values. B-score at 10 µM. actives 0.63% (n = 310,000). AID 588675;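 active = plate-corrected calcium response at least 3 library SD above typical, normal starting fluorescence, not activating the receptor alone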;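 also: compound read alongside a low EC10 to EC30 dose of BAM8-22 agonist; peak minus trough fluorescence over baseline measured at the second addition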
MrgX1 ag – activates human MrgX1 receptor signaling; Q96LB2; MrgX1-HEK293 cells, Fluo-4 calcium fluorescence, agonist mode; hits give high values; B-score at 10 µM; actives 0.44% (n = 310,000);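 active = calcium response B-score plate-corrected fluorescence ratio at least 3 library SD, with starting fluorescence B-score inside 5 SD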
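System: HEK293 cells stably expressing human MrgX1 receptor; Dosing: test compound in the initial addition of three; Schedule: overnight plating, then 30 min 37 °C plus 30 min room-temperature dye loading; Detection: kinetic calcium dye fluorescence, Fluo-4 NW; Controls: per-plate positive and negative controls for Z′ factor.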
RGS4 block – human RGS4 inhibition | AID 463165 | HEK293 M3R/RGS4 inducible, Fluo-4 calcium flux; hits give high values; triggered by carbachol at its EC20 | actives 0.45% (n = 310,000) | B-score at 10 µM | P49798;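 active = B-score, a plate-corrected calcium signal, over three deviations above library mean, with baseline fluorescence within five deviations of library mean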;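 also: RGS4 expression induced by doxycycline in cells with stable M3 receptor; B-score is computed from the integrated fluorescence ratio over baseline after carbachol; higher B-score means a larger calcium signal and so more RGS4 inhibition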
Target sequence (P49798 whole entry, looked up): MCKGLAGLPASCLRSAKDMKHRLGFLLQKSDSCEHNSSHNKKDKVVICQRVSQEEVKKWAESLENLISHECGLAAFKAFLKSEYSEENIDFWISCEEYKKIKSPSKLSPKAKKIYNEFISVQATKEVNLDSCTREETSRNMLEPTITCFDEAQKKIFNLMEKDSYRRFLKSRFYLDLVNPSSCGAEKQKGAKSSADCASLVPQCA
MrgX1 ant reconf – reconfirmed antagonist of human MrgX1 receptor signaling | remaining BAM8-22 calcium response % of control (hits give low values), % at 10 µM | actives 19% (n = 2,300) | shares compounds with MrgX1 antag | MrgX1-HEK293, BAM8-22 calcium flux, Fluo-4; hits give low values;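 active = remaining agonist calcium response no higher than 100% minus 3 SD of agonist-only control wells, with starting fluorescence near control levels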;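 also: agonist BAM8-22 given at a near maximal EC90 to ECmax level; peak minus minimum fluorescence divided by baseline after agonist addition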
HEK293 Ca flux – activity in parental HEK293 cells lacking MrgX1; shares compounds with MrgX1 antag; Fluo-4 calcium fluorescence, FDSS; fluorescence ratio F(max-min)/F0 at 10 µM; actives 2% (n = 4,000);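 active = duplicate-averaged calcium fluorescence ratio at least three times the standard deviation of buffer wells, a nonspecific response in parental cells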
HEK293 Ca counter – MrgX1 allosteric activator counter-screen hit in parental HEK293 cells. parental HEK293 calcium flux, Fluo-4 fluorescence ratio; hits give high values. shares compounds with MrgX1 antag. fluorescence ratio F(max-min)/F0 at 10 µM. actives 0.4% (n = 4,000);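 active = calcium fluorescence ratio, averaged over duplicates, at least 3 SD of the buffer-well ratio, meaning a nonspecific response in receptor-free cells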;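 also: untransfected parental HEK293 lacking MrgX1 used as counterscreen for MrgX1 allosteric activators; fluorescence change taken during the second addition on a kinetic imager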
HEK293 Ca cntr2 – activity in parental HEK293 cells lacking MrgX1 receptor | shares compounds with MrgX1 antag | Fluo-4 calcium fluorescence (FDSS); hits give high values | fluorescence ratio F(max-min)/F0 at 10 µM | actives 8.7% (n = 4,000) | AID 624115;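 active = calcium fluorescence ratio at least three times the spread of buffer wells, meaning a non-specific response in parental cells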
Starred values were filed as active, the others as inactive.

What do the screens show for `Cc1ccc(C)c(OCCC(=O)OCC(=O)NC2CCS(=O)(=O)C2)c1` (stereo not given)?
RGS4 act: inactive; MrgX1 antag: -5.5*; MrgX1 PAM: inactive; MrgX1 ag: inactive; RGS4 block: inactive; MrgX1 ant reconf: inactive; HEK293 Ca flux: inactive; HEK293 Ca counter: inactive; HEK293 Ca cntr2: inactive

How did CCN1C(=O)[C@H]2[C@@H](c3ccc(C)cc3)N3C(=O)N(c4cccc(Cl)c4)C(=O)[C@@]3(Cc3ccccc3)[C@H]2C1=O do in these assays?
RGS4 act: inactive; MrgX1 antag: -5.2*; MrgX1 PAM: inactive; MrgX1 ag: inactive; RGS4 block: inactive; MrgX1 ant reconf: inactive; HEK293 Ca flux: inactive; HEK293 Ca counter: inactive; HEK293 Ca cntr2: inactive

Results for CC(=O)N1CN(CCCn2ccnc2)Cc2c1sc1c2CCCC1 ?
RGS4 act: inactive; MrgX1 antag: -5.8*; MrgX1 PAM: inactive; MrgX1 ag: inactive; RGS4 block: inactive; MrgX1 ant reconf: inactive; HEK293 Ca flux: inactive; HEK293 Ca counter: inactive; HEK293 Ca cntr2: inactive

How did CCOCCn1c(CN2CCN(c3ccccc3)CC2)nc2c1c(=O)n(C)c(=O)n2C do in these assays?
RGS4 act: inactive; MrgX1 antag: -7.4*; MrgX1 PAM: inactive; MrgX1 ag: inactive; RGS4 block: inactive; MrgX1 ant reconf: inactive; HEK293 Ca flux: inactive; HEK293 Ca counter: inactive; HEK293 Ca cntr2: inactive

Results for COC(=O)C1=C(C)N(C)C(C)=C(C(=O)OC)C1c1ccncc1 ?
RGS4 act: inactive; MrgX1 antag: inactive; MrgX1 PAM: inactive; MrgX1 ag: inactive; RGS4 block: inactive

What do the screens show for `COc1ccccc1N1CCN(CC(O)c2ccc3cc[nH]c3c2)CC1` (stereo not given)?
RGS4 act: inactive; MrgX1 antag: -9.8*; MrgX1 PAM: inactive; MrgX1 ag: inactive; RGS4 block: inactive; MrgX1 ant reconf: inactive; HEK293 Ca flux: inactive; HEK293 Ca counter: inactive; HEK293 Ca cntr2: inactive

What do the screens show for `CCC(C(=O)NCCc1c[nH]c2ccc(C)cc12)c1ccccc1` (stereo not given)?
RGS4 act: inactive; MrgX1 antag: inactive; MrgX1 PAM: inactive; MrgX1 ag: inactive; RGS4 block: inactive

How did CC(C)CC(=O)O/N=C1\C(=O)N(c2ccccc2)c2ccccc21 do in these assays?
RGS4 act: inactive; MrgX1 antag: inactive; MrgX1 PAM: inactive; MrgX1 ag: inactive; RGS4 block: inactive

How did COc1ccc2nc(C)cc(NCc3ccc(F)cc3)c2c1 do in these assays?
RGS4 act: inactive; MrgX1 antag: -8.4*; MrgX1 PAM: inactive; MrgX1 ag: inactive; RGS4 block: inactive; MrgX1 ant reconf: inactive; HEK293 Ca flux: inactive; HEK293 Ca counter: inactive; HEK293 Ca cntr2: inactive

Results for Cc1ccc(-c2nc(CS(=O)CC(=O)NCCCN3CCN(Cc4ccccc4)CC3)c(C)o2)cc1 (stereo not given) ?
RGS4 act: inactive; MrgX1 antag: inactive; MrgX1 PAM: inactive; MrgX1 ag: inactive; RGS4 block: inactive

Results for COc1ccc(OC)c(C2=Nn3c(nnc3C3CCCCC3)SC2)c1 ?
RGS4 act: inactive; MrgX1 antag: inactive; MrgX1 PAM: inactive; MrgX1 ag: inactive; RGS4 block: inactive

What do the screens show for `Cc1ccc(C)c(C(=O)COC(=O)CN2C(=O)C3C4C=CC(C4)C3C2=O)c1` (stereo not given)?
RGS4 act: inactive; MrgX1 antag: inactive; MrgX1 PAM: inactive; MrgX1 ag: inactive; RGS4 block: inactive

Results for Cc1ccc(-c2cc(Cc3ccc(F)cc3)c(=O)[nH]n2)cc1 ?
RGS4 act: inactive; MrgX1 antag: inactive; MrgX1 PAM: inactive; MrgX1 ag: inactive; RGS4 block: inactive

Results for CC1CCN(C(=O)CSc2nc3[nH]ncc3c(=O)[nH]2)CC1 ?
RGS4 act: inactive; MrgX1 antag: -6.4*; MrgX1 PAM: inactive; MrgX1 ag: inactive; RGS4 block: inactive; MrgX1 ant reconf: inactive; HEK293 Ca flux: inactive; HEK293 Ca counter: inactive; HEK293 Ca cntr2: inactive

Results for CC1CCC(C(C)C)C(OC(=O)COC(=O)c2ccc(N)cc2)C1 (stereo not given) ?
RGS4 act: inactive; MrgX1 antag: inactive; MrgX1 PAM: inactive; MrgX1 ag: inactive; RGS4 block: inactive

What do the screens show for `CCOc1c(OC)cccc1C1CC(=O)Nc2cc3c(cc21)OCCO3` (stereo not given)?
RGS4 act: inactive; MrgX1 antag: -4.9*; MrgX1 PAM: inactive; MrgX1 ag: inactive; RGS4 block: inactive; MrgX1 ant reconf: inactive; HEK293 Ca flux: inactive; HEK293 Ca counter: inactive; HEK293 Ca cntr2: inactive

What do the screens show for `O=C(O)c1ccccc1Sc1c([N+](=O)[O-])cc(C(F)(F)F)cc1[N+](=O)[O-]`?
RGS4 act: inactive; MrgX1 antag: inactive; MrgX1 PAM: inactive; MrgX1 ag: inactive; RGS4 block: inactive

Results for COc1ccc(-n2c3c(cc(C(=O)Nc4ccc(C)cc4)c2=O)C(=O)CCC3)cc1 ?
RGS4 act: inactive; MrgX1 antag: inactive; MrgX1 PAM: inactive; MrgX1 ag: inactive; RGS4 block: inactive

How did CCOC(=O)c1csc(NC(=O)CCSc2ccccc2)n1 do in these assays?
RGS4 act: inactive; MrgX1 antag: -5.3*; MrgX1 PAM: inactive; MrgX1 ag: inactive; RGS4 block: inactive; MrgX1 ant reconf: inactive; HEK293 Ca flux: inactive; HEK293 Ca counter: inactive; HEK293 Ca cntr2: inactive

Results for COc1ccc(CCNc2cc(=O)[nH]c(N)n2)cc1 ?
RGS4 act: inactive; MrgX1 antag: -6.8*; MrgX1 PAM: inactive; MrgX1 ag: inactive; RGS4 block: inactive; MrgX1 ant reconf: inactive; HEK293 Ca flux: inactive; HEK293 Ca counter: inactive; HEK293 Ca cntr2: inactive

What do the screens show for `CC(=O)Nc1ccccc1Nc1nc(NCCO)nc(N2CCCC2)n1`?
RGS4 act: inactive; MrgX1 antag: -8.3*; MrgX1 PAM: inactive; MrgX1 ag: inactive; RGS4 block: inactive; MrgX1 ant reconf: inactive; HEK293 Ca flux: inactive; HEK293 Ca counter: inactive; HEK293 Ca cntr2: inactive

What do the screens show for `O=C(Nc1ccc(OCc2ccccc2)cc1)c1ccccc1`?
RGS4 act: inactive; MrgX1 antag: -9*; MrgX1 PAM: inactive; MrgX1 ag: inactive; RGS4 block: inactive; MrgX1 ant reconf: inactive; HEK293 Ca flux: inactive; HEK293 Ca counter: inactive; HEK293 Ca cntr2: inactive

High-throughput results (PubChem)
